Experimental data taken from ChEMBL document CHEMBL1139470, “Benzophenone-based farnesyltransferase inhibitors with high activity against Trypanosoma cruzi” (J Med Chem, 2005).

Legend:
[1] = Inhibition of Saccharomyces cerevisiae FTase
Trypanosoma cruzi = assay: Inhibition of Trypanosoma cruzi Tulahuen in BALB/c mouse blood; type: functional
How it was run: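 Trypomastigote lysis assay: mouse blood (from infected BALB/c, cardiac puncture) holding 5 × 10^4 bloodstream trypomastigotes per well, compound added from 10 mM DMSO stock diluted in BHI; DMSO controls (final 1/1000). 24 h at 4 °C, then microscopic counting at 400×. Triplicates, experiments repeated 3–4 times; lysis relative to control; LC50 = minimal concentration lysing 50%.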

[2] = Cytotoxicity against HeLa cells after 72 hrs; type: cell-based; details: human
How it was run: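 HeLa cells grown in RPMI 1640 with 10% heat-inactivated FBS and gentamicin, then harvested in log phase by trypsinization. About 10 000 cells/well were preincubated 48 h before compound addition (10 mM DMSO stock diluted 1:200 in medium). Cells were exposed 72 h at 37 °C, 5% CO2, fixed with glutaraldehyde and stained with methylene blue. Stain was eluted with HCl and OD read at 660 nm to give CC50.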

Mus musculus [3] = assay: Survival of BALB/c mouse infected with Trypanosoma cruzi trypomastigotes at 7 mg/kg/day relative to control; type: functional
How it was run: (§1)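 Male BALB/c mice, 60 days old, infected intraperitoneally with 500 bloodstream trypomastigotes (groups of five; untreated infected controls, six). Oral dosing (25 µL) from 30 min post-infection, five times weekly, 39 doses total (21 at 3.2 mg/kg/day). Control mice got physiological solution. Parasitemia checked by tail-blood microscopy twice weekly. Survival recorded to day 115 pi.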

Vero [4] = assay: Cytotoxicity against Vero cells at 100 uM; type: cell-based; details: chlorocebus sabaeus
How it was run: (§2)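 Vero cells cultured in RPMI 1640 with 5% heat-inactivated FBS. 10^4 cells/well were incubated with compound at 37 °C, 5% CO2, in triplicate per concentration. DMSO was the diluent at a final 1/1000, and DMSO-only wells served as control. Toxicity was judged by cell morphology and confluent growth.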

Vero [5] = assay: Effect on Vero cell morphology at 100 uM; type: functional, cell-based; details: Chlorocebus sabaeus; how it was run: as §2
Mus musculus [6] = assay: Survival of BALB/c mouse infected with Trypanosoma cruzi trypomastigotes at 3.2 mg/kg/day relative to control; type: functional; how it was run: as §1
Mus musculus [7] = assay: Survival of BALB/c mouse infected with Trypanosoma cruzi trypomastigotes at 6.4 mg/kg/day relative to control; type: functional; how it was run: as §1

Structure (SMILES)	IC50 [1]	LC50 (Trypanosoma cruzi)	CC50 at 72 h [2]	other results
CCN1CCN(C(C(=O)Nc2ccc(NC(=O)/C=C/c3ccc(-c4ccc([N+](=O)[O-])cc4)o3)cc2C(=O)c2ccccc2)c2ccccc2)CC1 (configuration not stated)	> 10000 nM	> 50000 nM	–	–
CC[C@H](C)[C@H](N)C(=O)Nc1ccc(NC(=O)/C=C/c2ccc(-c3ccc([N+](=O)[O-])cc3)o2)cc1C(=O)c1ccccc1	150 nM	100 nM	> 83000 nM	–
CC(C)(C)OC(=O)NC(C(=O)Nc1ccc(NC(=O)/C=C/c2ccc(-c3ccc([N+](=O)[O-])cc3)o2)cc1C(=O)c1ccccc1)c1ccc(C(F)(F)F)cc1 (configuration not stated)	8 nM	50000 nM	–	–
N[C@@H](Cc1c[nH]c2ccccc12)C(=O)Nc1ccc(NC(=O)/C=C/c2ccc(-c3ccc([N+](=O)[O-])cc3)o2)cc1C(=O)c1ccccc1	580 nM	10000 nM	–	–
Cc1ccc(CC(=O)Nc2ccc(NC(=O)/C=C/c3ccc(-c4ccc(S(C)(=O)=O)cc4)o3)cc2C(=O)c2ccccc2)cc1	30 nM	50000 nM	–	–
O=C(/C=C/c1ccc(-c2ccc([N+](=O)[O-])cc2)o1)Nc1ccc(NC(=O)C(c2ccccc2)N2CCN(c3ccccc3)CC2)c(C(=O)c2ccccc2)c1 (configuration not stated)	300 nM	> 50000 nM	–	–
Cc1ccc(CC(=O)Nc2ccc(NC(=O)/C=C/c3ccc(-c4ccc([N+](=O)[O-])cc4)o3)cc2C(=O)c2ccccc2)cc1	35 nM	> 100000 nM	> 85000 nM	–
NC(C(=O)Nc1ccc(NC(=O)/C=C/c2ccc(-c3ccc([N+](=O)[O-])cc3)o2)cc1C(=O)c1ccccc1)c1ccc(F)cc1 (configuration not stated)	25 nM	50000 nM	> 78000 nM	–
CSCC[C@@H](N)C(=O)Nc1ccc(NC(=O)/C=C/c2ccc(-c3ccc([N+](=O)[O-])cc3)o2)cc1C(=O)c1ccccc1	500 nM	> 10000 nM	> 81000 nM	–
O=C(/C=C/c1ccc(-c2ccc([N+](=O)[O-])cc2)o1)Nc1ccc(NC(=O)C(c2ccccc2)N2CCN(C3CCCCC3)CC2)c(C(=O)c2ccccc2)c1 (configuration not stated)	340 nM	1000 nM	42000 nM	–
CC(C)(C)OC(=O)NC(Cc1ccc(C(F)(F)F)cc1)C(=O)Nc1ccc(NC(=O)/C=C/c2ccc(-c3ccc([N+](=O)[O-])cc3)o2)cc1C(=O)c1ccccc1 (configuration not stated)	285 nM	> 50000 nM	–	–
N[C@H](Cc1ccc(Cl)cc1)C(=O)Nc1ccc(NC(=O)/C=C/c2ccc(-c3ccc([N+](=O)[O-])cc3)o2)cc1C(=O)c1ccccc1	70 nM	> 10000 nM	> 74500 nM	–
CCCN1CCN(C(C(=O)Nc2ccc(NC(=O)/C=C/c3ccc(-c4ccc([N+](=O)[O-])cc4)o3)cc2C(=O)c2ccccc2)c2ccccc2)CC1 (configuration not stated)	125 nM	10 nM	68000 nM	survival at 7 mg/kg/day (Mus musculus [3]): 60%; Activity (Vero [4]): Non-toxic; Activity (Vero [5]): Non-toxic
O=C1CCN(C(C(=O)Nc2ccc(NC(=O)/C=C/c3ccc(-c4ccc([N+](=O)[O-])cc4)o3)cc2C(=O)c2ccccc2)c2ccccc2)CC1 (configuration not stated)	–	1000 nM	–	–
O=C(/C=C/c1ccc(-c2ccc([N+](=O)[O-])cc2)o1)Nc1ccc(NC(=O)C(c2ccccc2)N2CCN(Cc3ccccc3)CC2)c(C(=O)c2ccccc2)c1 (configuration not stated)	660 nM	50000 nM	–	–
CC(C)C[C@H](N)C(=O)Nc1ccc(NC(=O)/C=C/c2ccc(-c3ccc([N+](=O)[O-])cc3)o2)cc1C(=O)c1ccccc1	360 nM	1000 nM	> 83000 nM	–
CN1CCN(C(C(=O)Nc2ccc(NC(=O)/C=C/c3ccc(-c4ccc([N+](=O)[O-])cc4)o3)cc2C(=O)c2ccccc2)c2ccc(Cl)cc2)CC1 (configuration not stated)	125 nM	10000 nM	38600 nM	–

Structure (SMILES)	IC50 [1]	LC50 (Trypanosoma cruzi)	CC50 at 72 h [2]	other results
NC(Cc1ccc(C(F)(F)F)cc1)C(=O)Nc1ccc(NC(=O)/C=C/c2ccc(-c3ccc([N+](=O)[O-])cc3)o2)cc1C(=O)c1ccccc1 (configuration not stated)	95 nM	50000 nM	–	–
O=C(/C=C/c1ccc(-c2ccc([N+](=O)[O-])cc2)o1)Nc1ccc(NC(=O)Cc2ccc(C(F)(F)F)cc2)c(C(=O)c2ccccc2)c1	26 nM	50000 nM	> 57000 nM	–
NC(C(=O)Nc1ccc(NC(=O)/C=C/c2ccc(-c3ccc([N+](=O)[O-])cc3)o2)cc1C(=O)c1ccccc1)c1ccc(C(F)(F)F)cc1 (configuration not stated)	17 nM	10000 nM	–	–
CCc1ccc(-c2ccc(/C=C/C(=O)Nc3ccc(NC(=O)Cc4ccc(C)cc4)c(C(=O)c4ccccc4)c3)o2)cc1	90 nM	50000 nM	–	–
O=C(/C=C/c1ccc(-c2ccc([N+](=O)[O-])cc2)o1)Nc1ccc(NC(=O)C(c2ccccc2)N2CCCCC2)c(C(=O)c2ccccc2)c1 (configuration not stated)	455 nM	50000 nM	–	–
N[C@@H](Cc1ccc(Cl)cc1)C(=O)Nc1ccc(NC(=O)/C=C/c2ccc(-c3ccc([N+](=O)[O-])cc3)o2)cc1C(=O)c1ccccc1	60 nM	1000 nM	> 74500 nM	–
N[C@@H](Cc1ccccc1)C(=O)Nc1ccc(NC(=O)/C=C/c2ccc(-c3ccc([N+](=O)[O-])cc3)o2)cc1C(=O)c1ccccc1	3 nM	> 10000 nM	> 79000 nM	–
O=C(/C=C/c1ccc(-c2ccc([N+](=O)[O-])cc2)o1)Nc1ccc(NC(=O)C(c2ccccc2)N2CCN(CCO)CC2)c(C(=O)c2ccccc2)c1 (configuration not stated)	430 nM	10000 nM	71000 nM	–
CSCC[C@H](N)C(=O)Nc1ccc(NC(=O)/C=C/c2ccc(-c3ccc([N+](=O)[O-])cc3)o2)cc1C(=O)c1ccccc1	1770 nM	> 10000 nM	> 81000 nM	–
N[C@@H](C(=O)Nc1ccc(NC(=O)/C=C/c2ccc(-c3ccc([N+](=O)[O-])cc3)o2)cc1C(=O)c1ccccc1)c1ccccc1	8 nM	> 50000 nM	> 80000 nM	–
CC(C)C[C@@H](N)C(=O)Nc1ccc(NC(=O)/C=C/c2ccc(-c3ccc([N+](=O)[O-])cc3)o2)cc1C(=O)c1ccccc1	500 nM	100 nM	47800 nM	–
CC(C)NC(=O)CN1CCN(C(C(=O)Nc2ccc(NC(=O)/C=C/c3ccc(-c4ccc([N+](=O)[O-])cc4)o3)cc2C(=O)c2ccccc2)c2ccccc2)CC1 (configuration not stated)	340 nM	> 50000 nM	–	–
O=C(/C=C/c1ccc(-c2ccc([N+](=O)[O-])cc2)o1)Nc1ccc(NC(=O)C(c2ccccc2)N2CCOCC2)c(C(=O)c2ccccc2)c1 (configuration not stated)	660 nM	50000 nM	> 76000 nM	–
N[C@H](Cc1ccccc1)C(=O)Nc1ccc(NC(=O)/C=C/c2ccc(-c3ccc([N+](=O)[O-])cc3)o2)cc1C(=O)c1ccccc1	116 nM	1 nM	> 78000 nM	Activity (Vero [4]): Non-toxic; survival at 3.2 mg/kg/day (Mus musculus [6]): 0%; Activity (Vero [5]): Non-toxic; survival at 6.4 mg/kg/day (Mus musculus [7]): 80%
CN1CCN(C(C(=O)Nc2ccc(NC(=O)/C=C/c3ccc(-c4ccc([N+](=O)[O-])cc4)o3)cc2C(=O)c2ccccc2)c2ccccc2)CC1 (configuration not stated)	10 nM	10000 nM	37000 nM	–
N[C@H](C(=O)Nc1ccc(NC(=O)/C=C/c2ccc(-c3ccc([N+](=O)[O-])cc3)o2)cc1C(=O)c1ccccc1)c1ccccc1	46 nM	> 50000 nM	> 80000 nM	–
